The values that follow come from paper PMC4062594 (Nature chemical biology, 2014).

Numbering of substitutions follows the chain as printed. Entries after “also recorded” stand apart in the source; their conditions may differ.

One data set deals with T1, PTP1B1-321 (Homo sapiens, UniProt P18031).
T1 sequence (P18031 1-321): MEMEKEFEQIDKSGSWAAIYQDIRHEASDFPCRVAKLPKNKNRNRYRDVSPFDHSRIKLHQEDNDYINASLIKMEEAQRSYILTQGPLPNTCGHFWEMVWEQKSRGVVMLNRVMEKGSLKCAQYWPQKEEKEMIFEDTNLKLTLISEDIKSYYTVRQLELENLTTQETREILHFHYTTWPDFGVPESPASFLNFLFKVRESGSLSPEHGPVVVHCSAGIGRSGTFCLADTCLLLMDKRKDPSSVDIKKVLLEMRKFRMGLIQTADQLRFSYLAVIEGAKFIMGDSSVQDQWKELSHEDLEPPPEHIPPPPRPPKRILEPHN
The experiment in a line: PTP assay with DiFMUP substrate. The class given is biochemical.

The target of data set [1] is T2, PTP1B1-405 (Homo sapiens, UniProt P18031).
T2 sequence (P18031 1-405): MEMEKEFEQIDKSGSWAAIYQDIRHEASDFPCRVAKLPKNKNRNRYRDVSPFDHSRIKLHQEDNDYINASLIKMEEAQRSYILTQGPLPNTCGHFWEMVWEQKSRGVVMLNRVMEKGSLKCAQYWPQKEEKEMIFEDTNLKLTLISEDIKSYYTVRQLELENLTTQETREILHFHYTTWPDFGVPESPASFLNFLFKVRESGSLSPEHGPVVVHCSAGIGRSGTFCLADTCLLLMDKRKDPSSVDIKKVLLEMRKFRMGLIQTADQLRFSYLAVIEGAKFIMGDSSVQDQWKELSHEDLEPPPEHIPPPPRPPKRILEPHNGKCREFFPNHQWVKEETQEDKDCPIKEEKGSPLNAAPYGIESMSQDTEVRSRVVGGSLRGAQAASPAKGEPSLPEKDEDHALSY
The experiment in a line: Direct binding assay with [3H]-MSI-1436.

Data set [2] deals with T2, PTP1B1-405. The experiment in a line: Gel filtration.
The next data set concerns the target T3, PTP1B1-405 V370P (Homo sapiens, UniProt P18031, V370P).
T3 sequence (P18031 1-405 V370P): T2 sequence (P18031 1-405) with V370P
In words: PTP assay, helix α9′ point mutant. The note with it: S372P, R373P versus wild type. In kind it is biochemical.

The target of another data set is T4, PTP1B1-405 L192A/S372P (Homo sapiens, UniProt P18031, L192A/S372P).
T4 sequence (P18031 1-405 L192A/S372P): T2 sequence (P18031 1-405) with L192A, S372P
The experiment in a line: PTP assay, double point mutant. In kind it is biochemical. In short, it runs like this:
(§1)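 Continuous fluorescence PTP assay with 10 nM purified PTP1B and 10 μM DiFMUP substrate. Emission at 450 nm was monitored for 20 minutes.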

The target of the next data set is T5, PTP1B (1-367) (Homo sapiens, UniProt P18031).
T5 sequence (P18031 1-367): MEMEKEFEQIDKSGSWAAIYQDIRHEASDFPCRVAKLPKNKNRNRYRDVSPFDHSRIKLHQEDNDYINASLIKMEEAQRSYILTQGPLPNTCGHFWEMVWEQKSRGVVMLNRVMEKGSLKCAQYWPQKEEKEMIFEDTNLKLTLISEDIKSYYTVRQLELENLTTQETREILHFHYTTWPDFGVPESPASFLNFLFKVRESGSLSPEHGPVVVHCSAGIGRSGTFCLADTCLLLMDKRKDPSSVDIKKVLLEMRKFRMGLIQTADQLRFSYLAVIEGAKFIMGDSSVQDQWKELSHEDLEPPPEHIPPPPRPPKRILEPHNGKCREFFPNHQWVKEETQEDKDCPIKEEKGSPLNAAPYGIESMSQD
In words: PTP assay, truncation mutant. Conditions: similar to PTP1B1-321. In kind it is biochemical. In short, it runs like this: as §1

Data set [3] has as its target T2, PTP1B1-405. In words: Binding of recombinant protein to bead-immobilized compound. Conditions: in vitro. The essentials: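 Beads were washed in the same buffer plus 0.01% NP-40 and 1% glycerol, then heat-eluted in SDS sample buffer. Eluates were run on 10% SDS-PAGE and stained with Coomassie or silver.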
The next data set deals with BT-474 cells. In words: Cell migration assay. In kind it is cell-based. The note with it: HER2-positive, MSI-1436 5 µM.
For a further data set, the system named is SKBR3 cells. The experiment in a line: Cell migration assay. In kind it is cell-based. The note with it: HER2-positive, MSI-1436 5 µM.
Data set [4] concerns panel of breast cancer cells. In words: Annexin/PI staining. Conditions: cells sensitive to Lapatinib. The class given is cell-based. In short, it runs like this: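 Cells (1 × 10^5) plated in 6-well plates in growth medium, left untreated or given test compound at 2 and 5 μM. Stained with annexin and PI per kit instructions, then analysed by flow cytometry.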
For data set [5], the system named is NDL2 mammary tumors and lung metastasis. In words: NDL2 transgenic mouse model of breast cancer. The class given is in vivo. In short, it runs like this:
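NDL2 mice with palpable tumours were randomised to saline or test compound (5 or 10 mg/kg, 100 μl) i.p. every third day for 45 days, using freshly prepared solutions. Animals were killed after 45 d, and tumours were removed, counted and weighed. Whole lungs were sectioned, H&E-stained and scored for metastases. Groups had six animals; Student t-test was used.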

For data set [6] the following is noted: patients; cited from earlier work.
Where [7] appears, read: 5 mg/kg intraperitoneally every third day, relative to control.

With `CC(C)[C@@H](CC[C@@H](C)[C@H]1CC[C@H]2[C@@H]3[C@H](O)C[C@H]4C[C@@H](NCCCNCCCCNCCCN)CC[C@]4(C)[C@H]3CC[C@]12C)OS(=O)(=O)O` [MSI-1436, Trodusquemine], the mode of inhibition result at PTP1B1-321 is given as “reversible non-competitive inhibitor”. At PTP1B1-405 [1] (Hill plot), this molecule yielded a Hill coefficient of 1.3. At PTP1B1-405 [1] (scintillation counting), this molecule registered a stoichiometry of 2 mol/mol. Moreover, on PTP1B1-405 [2], the “oligomerization of the phosphatase” value is given as “did not cause the phosphatase to oligomerize”. For the same molecule, the “calculated molecular weight of PTP1B1-405” value at PTP1B1-405 [2] (in the presence of the inhibitor (~47k in the absence)) is ~ 43 k. In addition, on PTP1B1-405 V370P, the “increase of Ki by helix-destabilizing Pro mutations” value was 10–20 fold. Also, the “inhibition by MSI-1436” value against PTP1B1-405 L192A/S372P is listed as “complete loss of inhibition; also recorded: insensitive to MSI-1436”. Besides, the “inhibitory potency compared to PTP1B1-405 and PTP1B1-394” value against PTP1B (1-367) is listed as “lower”. Besides, the “binding to bead-immobilized compound” value at PTP1B1-405 [3] is “bound”. Further, the migration entry with BT-474 cells is reported as “attenuated migration”. In addition, the migration entry with SKBR3 cells is “attenuated migration”. Moreover, the apoptosis entry in [4] is given as “limited effect on apoptosis”. In data set [5] (setting [7]), the tumor number result is given as “marked decrease” and the tumor size result is on record as “marked decrease”. For the same molecule, the lung metastasis result in [5] (5 or 10 mg/kg intraperitoneally every third day) is reported as “essentially abrogated”. In addition, in data set [6], the tolerability result is “well tolerated”.
